Published values from different studies.
Target: Tyrosine-protein kinase ABL2 (ABL2, Homo sapiens, UniProt P42684)

COc1cc2ncnc(Nc3ccc(F)c(Cl)c3)c2cc1OCCCN1CCOCC1
remaining binding (cell-free assay; competition with immobilised ligand; 10 µM): 83%

C[C@@H]1CCN(c2nccc(-c3cnn4ncccc34)n2)C1
remaining binding (binding; 1 µM): 76%

CCN(CC)CCNC(=O)c1c(C)[nH]c(/C=C2\C(=O)Nc3ccc(F)cc32)c1C
remaining binding (cell-free assay; competition with immobilised ligand; 0.1 µM): 92%

O=C(c1ccc(Nc2ncc(Cl)c(-c3ccc(Cl)s3)n2)cc1)N1CCC(N2CCCC2)CC1
remaining binding (binding; competition with immobilised ligand; 1 µM): 56%

O=C(NCCCC1CCCCC1)c1ccc(CNC(=O)c2cnn(-c3ccccc3)c2C(F)(F)F)cc1
remaining binding (cell-free assay; competition with immobilised ligand; 0.1 µM): 87%

O=C(NCCCN1CCOCC1)c1ccc(Nc2nccc(-c3cc4ccccc4s3)n2)cc1
remaining binding (binding; competition with immobilised ligand; 1 µM): 85%

Cc1c(-c2ccccc2)oc2c(C(=O)OCCN3CCCCC3)cccc2c1=O
remaining binding (cell-free assay; competition with immobilised ligand; 0.1 µM): 100%

c1cnn2ncc(-c3ccnc(N4CCC45COC5)n3)c2c1
remaining binding (binding; 1 µM): 87%

CNC(=O)c1cc(Oc2ccc(NC(=O)Nc3ccc(Cl)c(C(F)(F)F)c3)cc2)ccn1
remaining binding (cell-free assay; competition with immobilised ligand; 10 µM): 33%

CS(=O)(=O)c1cc(C2(NC(=O)c3cncc4c3cnn4-c3ccc(F)cc3)CC2)ccn1
remaining binding (cell-free assay; competition with immobilised ligand; 1 µM): 95%

CN(C)c1ncc(F)c(-c2cnn3ncccc23)n1
remaining binding (binding; 1 µM): 100%

CN1CC[C@H](c2c(O)cc(O)c3c(=O)cc(-c4ccccc4Cl)oc23)[C@H](O)C1
remaining binding (cell-free assay; competition with immobilised ligand; 0.1 µM): 100%

CNC(=O)Nc1ccc2c(c1)[C@@]1(CC2)OC(=O)N(CC(=O)N(Cc2ccc(F)cc2)[C@@H](C)C(F)(F)F)C1=O
remaining binding (cell-free assay; competition with immobilised ligand; 1 µM): 84%

COc1ncc2cc3ccccc3nc2c1C#N
remaining binding (cell-free assay; competition with immobilised ligand; 5 µM): 96%

CCN1CCN(Cc2ccc(C(=O)Nc3ccc(C)c(Oc4ccc5c(c4)CC(=O)N5)c3)cc2C(F)(F)F)CC1
remaining binding (binding; competition with immobilised ligand; 1 µM): 20%

COc1cnc(Nc2cccc(S(N)(=O)=O)c2)nc1N1CCN(c2ccccc2)C(=O)C1
remaining binding (binding; competition with immobilised ligand; 1 µM): 100%

CS(=O)(=O)N1CCCC(NC(=O)[C@H](CCC2CCCCC2)NC(=O)c2ccc(CNC(=O)c3cnc4ccccn34)cc2)C1 (stereo partly drawn)
remaining binding (cell-free assay; competition with immobilised ligand; 0.1 µM): 56%

O=C(Nc1c[nH]nc1C(=O)NC1CCNCC1)c1cc(F)cc(F)c1
remaining binding (binding; competition with immobilised ligand; 1 µM): 100%

Nc1ncc2c(n1)-c1c([nH]c3ccc(C#CC4CC4)cc13)CCCC2
remaining binding (binding; competition with immobilised ligand; 1 µM): 86%

O=C(NCc1ncc(C(F)(F)F)cc1Cl)c1ccc2c(c1)C1(CCS(=O)(=O)CC1)[C@@H](C1CC1)N2S(=O)(=O)c1ccc(F)cc1
remaining binding (cell-free assay; competition with immobilised ligand; 1 µM): 100%

CC1CCCN1c1nccc(-c2cnn3ncccc23)n1 (stereo not drawn)
remaining binding (binding; 1 µM): 100%

CNCc1ccccc1-c1csc([C@@H](C)Nc2nc(C)nc3cc(OC)c(OC)cc23)c1
remaining binding (cell-free assay; competition with immobilised ligand; 1 µM): 100%

Cc1cnc(Nc2ccc(C(=O)N3CCC(N4CCCC4)CC3)cc2)nc1-c1cc2ccccc2s1
remaining binding (binding; competition with immobilised ligand; 1 µM): 43%

Cc1cnn2ncc(-c3ccnc(N(C)C)n3)c2c1
remaining binding (binding; 1 µM): 100%

N#Cc1ccc(Nc2ccc3[nH]c(=O)[nH]c3c2)c(Cl)c1
remaining binding (cell-free assay; competition with immobilised ligand; 1 µM): 93%

CS(=O)(=O)CCNCc1ccc(-c2ccc3ncnc(Nc4ccc(OCc5cccc(F)c5)c(Cl)c4)c3c2)o1
remaining binding (cell-free assay; competition with immobilised ligand; 10 µM): 100%

O=C(Nc1cccnn1)N1CC(C/C=C/c2cncc(Oc3ccc(C(F)(F)F)cn3)n2)C1
remaining binding (cell-free assay; competition with immobilised ligand; 1 µM): 100%

FC(F)(F)Oc1cccc(-c2cnc3ccc(-c4ccncc4)nn23)c1
remaining binding (cell-free assay; competition with immobilised ligand; 5 µM): 76%

CN(C)c1nccc(-c2cnc3ncccn23)n1
remaining binding (binding; 1 µM): 99%

CCN(CC)Cc1cc(Nc2ccnc3cc(Cl)ccc23)ccc1O
remaining binding (cell-free assay; competition with immobilised ligand; 0.1 µM): 97%
